Experimental findings from ChEMBL document CHEMBL1124451, “[(1H-imidazol-1-yl)methyl]- and [(3-pyridinyl)methyl]pyrroles as thromboxane synthetase inhibitors” (J Med Chem, 1989) are described below.

Structures are written as SMILES.

In experiment [1] the target is T1, Thromboxane-A synthase (Homo sapiens) (UniProt P24557).
T1 sequence (whole entry): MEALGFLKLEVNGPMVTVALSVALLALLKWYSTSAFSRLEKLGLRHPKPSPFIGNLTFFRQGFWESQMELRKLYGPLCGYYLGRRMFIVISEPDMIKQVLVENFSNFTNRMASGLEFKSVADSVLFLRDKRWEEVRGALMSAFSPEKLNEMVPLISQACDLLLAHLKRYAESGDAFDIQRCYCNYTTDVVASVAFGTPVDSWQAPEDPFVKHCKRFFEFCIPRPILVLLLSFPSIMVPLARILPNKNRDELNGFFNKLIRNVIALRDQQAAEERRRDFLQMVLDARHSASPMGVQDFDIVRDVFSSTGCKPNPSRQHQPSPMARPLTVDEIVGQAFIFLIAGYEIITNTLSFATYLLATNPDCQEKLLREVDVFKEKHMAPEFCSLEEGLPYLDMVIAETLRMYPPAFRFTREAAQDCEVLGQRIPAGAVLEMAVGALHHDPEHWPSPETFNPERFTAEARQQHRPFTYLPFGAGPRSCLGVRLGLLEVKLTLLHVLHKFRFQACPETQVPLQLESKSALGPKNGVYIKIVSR
The experiment can be described thus: Relative potency of thromboxane A2 synthetase as reduced ADP-induced aggregation of human platelet rich plasma compared to dazoxiben. The class given is functional, cell-free.

For experiment [2], the species on record is Homo sapiens. The experiment is described as follows: In vitro inhibition of ADP-induced aggregation of human platelet rich plasma in the presence of pig aortal microsomes. The experiment is classed as functional. The conditions noted are these: Aorta. In short, it runs like this:
(§1)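 Human citrated blood (0.38% citrate final), PRP by centrifugation at 200g, room temperature. Drug added to 1.0 mL PRP, 2 min at 37 °C with stirring (500 rpm), then pig aortal microsomes 3 min; microsome amount set by the dazoxiben standard. Aggregation induced by 5 μM ADP (final), read turbidimetrically.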

For experiment [3], the species on record is Homo sapiens. The experiment is described as follows: Relative potency to inhibit ADP-induced aggregation of human platelet rich plasma compared to that of dazoxiben, in vitro using pig aortal microsomes. The experiment is classed as functional. To be noted: Aorta.
Experiment [4] relates to Mus musculus. The experiment is described as follows: Activity at 10 mg/kg […] against mortality in a pulmonary thromboembolism model in mice (10 animals) at -18h following oral administration. The experiment is classed as functional. The method in brief:
(§2)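 Male Swiss-Webster mice (22-26 g), 10 per group (one group of 9); test material given po in 0.2 mL CMC at -1, -3, -5 or -18 h before challenge. At hour 0, collagen extract plus epinephrine hydrochloride given iv via tail vein in 0.9% saline. The collagen amount was titrated per lot to 90-100% mortality in vehicle controls. Readout: % surviving at 24 h.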

The subject of experiment [5] is Mus musculus. The experiment is described as follows: Activity at 10 mg/kg […] against mortality in a pulmonary thromboembolism model in mice (10 animals) at -1h following oral administration. The class given is functional. In short, it runs like this: as §2
Experiment [6] has as its system Mus musculus. The experiment is described as follows: Activity at 10 mg/kg […] against mortality in a pulmonary thromboembolism model in mice (10 animals) at -7h following oral administration. The class given is functional.
Experiment [7] has as its system Mus musculus. The experiment is described as follows: Activity at 10 mg/kg […] against mortality in a pulmonary thromboembolism model in mice (9 animals) at -3h following oral administration. The experiment is classed as functional. In short, it runs like this:
as §2

Experiment [8] concerns Mus musculus. The experiment can be described thus: Activity at 10 mg/kg […] against mortality in a pulmonary thromboembolism model in mice (10 animals) at -5h following oral administration. The class given is functional. In short, it runs like this:
as §2

The test system of experiment [9] is Mus musculus. The experiment is described as follows: Activity at 20 mg/kg given intravenously against mortality in a pulmonary thromboembolism model in mice (10 animals) at -3h. The class given is functional. The conditions noted are these: route intravenous. The method in brief: (§3)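 Male Swiss-Webster mice (22-26 g); test material given iv in 0.2 mL CMC before challenge (mostly at -3 h, one group at -1 h). At hour 0, collagen extract plus epinephrine hydrochloride given iv in 0.2 mL 0.9% saline via tail vein. The collagen amount was set per lot as the minimum giving 90-100% mortality in CMC-vehicle controls. Readout: % surviving at 24 h.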

The test system of experiment [10] is Mus musculus. The experiment is described as follows: Activity at 10 mg/kg given intravenously against mortality in a pulmonary thromboembolism model in mice (10 animals) at -3h. The experiment is classed as functional. The conditions noted are these: route intravenous. In short, it runs like this: as §3
The next experiment deals with Rattus norvegicus. The experiment is described as follows: Effect of perorally administered compound on systolic blood pressure and proteinuria was studied with a 5/6 renal ablated rat as a model of progressive injury. The class given is functional, Artery. In short, it runs like this:
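Male Munich Wistar rats (200-270 g) with 5/6 renal ablation were dosed in drinking water from 1 week post-surgery at 68, 205 or 410 mg/kg/day; controls received water. Conscious systolic pressure measured weekly by tail cuff. 24-h urinary protein measured every 2 weeks by the sulfosalicylic acid method.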

For experiment [11], the species on record is Homo sapiens. The experiment is described as follows: In vitro inhibition of ADP-induced aggregation of human platelet rich plasma in the presence of pig aortal microsomes. The experiment is classed as functional. The conditions noted are these: Aorta. In short, it runs like this: as §1
For experiment [12], the species on record is Homo sapiens. The experiment is described as follows: Relative potency to inhibit ADP-induced aggregation of human platelet rich plasma compared to that of dazoxiben, in vitro using pig aortal microsomes. The class given is functional. The conditions noted are these: Aorta.
Experiment [13] is filed under the species Homo sapiens. The experiment is described as follows: In vitro inhibition of ADP-induced aggregation of human platelet rich plasma in the presence of pig aortal microsomes, at 5*10e-6 M compound concentration.

On to `C/C(=C/c1ccc(Cc2cccnc2)n1C(C)C)C(=O)O`, for which the Relative potency in experiment [1] is 0.9.

`CCOC(=O)/C(C)=C\c1cc(Cc2cccnc2)n(C(C)(C)C)c1`: the IC50 in the experiment listed under Homo sapiens [2] came out at 3.2 µM. In the experiment filed under Homo sapiens [3], this molecule returned a Relative potency of 0.59.

Turning to `C/C(=C\c1ccc(Cn2ccnc2)[nH]1)C(=O)OCc1ccccc1`, in the experiment filed under Homo sapiens [2], the IC50 stood at 20 µM. For the same molecule, the Relative potency in the experiment listed under Homo sapiens [3] was found to be 0.11.

On to `Cc1c(Cn2ccnc2)c2ccccc2n1CCC(=O)O` [DAZMEGREL], for which the IC50 in the experiment filed under Homo sapiens [2] stood at 1.9 µM. The Relative potency in the experiment filed under Homo sapiens [3] was found to be 1. Moreover, the survival at 10 mg/kg in the experiment with Mus musculus [4] came out at 10%; in the experiment with Mus musculus [5], 20%; in the experiment on Mus musculus [6], 0%; in the experiment with Mus musculus [7] it was 11%; in the experiment with Mus musculus [8] it was 20%.

`CCOC(=O)/C=C\c1ccc(Cn2ccnc2)n1C`: the IC50 in the experiment listed under Homo sapiens [2] was determined as 8.9 µM. The Relative potency in the experiment filed under Homo sapiens [3] was found to be 0.25.

Consider `C/C(=C/c1ccc(Cc2cccnc2)n1C)C(=O)O`, for which, in the experiment with Mus musculus [9], the survival at 20 mg/kg was determined as 30%. Moreover, the survival at 10 mg/kg with Mus musculus [10] came out at 0%. Further, the Relative potency in [1] stood at 46.

On to `CCOC(=O)/C(C)=C\c1ccc(Cc2cccnc2)n1CC`, for which the IC50 in the experiment filed under Homo sapiens [2] was 14 µM. In the experiment filed under Homo sapiens [3], this molecule showed a Relative potency of 0.14.

In the experiment on Rattus norvegicus, `CCOC(=O)[C@H](CCc1ccccc1)N[C@@H](C)C(=O)N1CCC[C@H]1C(=O)O` displayed an ED of 4 mg/kg.

The molecule `C/C(=C/c1ccc(Cc2cccnc2)n1-c1ccccc1)C(=O)O` returned a Relative potency in experiment [1] of 0.08.

For the molecule `CCOC(=O)/C(C)=C\c1ccc(Cc2cccnc2)n1CC(C)(C)C`, the IC50 in the experiment filed under Homo sapiens [2] is 57 µM. The Relative potency in the experiment filed under Homo sapiens [3] is 0.03.

In the experiment on Mus musculus [9], `CCn1c(/C=C(/C)C(=O)O)ccc1Cc1cccnc1` yielded a survival at 20 mg/kg of 10%. In the experiment with Mus musculus [10], the survival at 10 mg/kg stood at 10%. Besides, the Relative potency in [1] stood at 45.

In experiment [1], `C/C(=C\c1ccc(Cn2ccnc2)[nH]1)C(=O)O` displayed a Relative potency of 0.24.

Take `CCOC(=O)/C(C)=C\c1ccc(Cn2ccnc2)n1C`: in the experiment filed under Homo sapiens [11], the IC50 amounted to 26 µM. This molecule showed a Relative potency in the experiment listed under Homo sapiens [12] of 0.08.

Regarding `CCOC(=O)/C(C)=C\c1ccc(Cc2cccnc2)n1C(C)C`, the IC50 in the experiment filed under Homo sapiens [2] stood at 32 µM. In addition, the Relative potency in the experiment filed under Homo sapiens [3] turned out to be 0.06.

As to `Cn1cc(/C=C/C(=O)O)cc1Cn1ccnc1`, in experiment [1], the Relative potency was determined as 0.62.

As for `C/C(=C\c1cc(Cn2ccnc2)n(C)c1)C(=O)O`, in experiment [1], the Relative potency was 1.3.

In the case of `C/C(=C/c1ccc(Cc2cccnc2)n1CC(C)(C)C)C(=O)O`, the Relative potency in experiment [1] is 0.24.

Regarding `CCOC(=O)/C(C)=C\c1ccc(Cc2cccnc2)n1-c1ccccc1`, in the experiment listed under Homo sapiens [2], the IC50 stood at 180 µM. The molecule further showed a Relative potency in the experiment listed under Homo sapiens [3] of 0.01.

For the molecule `CCOC(=O)/C=C/c1cc(Cn2ccnc2)n(C)c1`, the IC50 in the experiment listed under Homo sapiens [2] stood at 1.8 µM. In addition, the Relative potency in the experiment listed under Homo sapiens [3] worked out at 1.2.

Take `COC(=O)[C@@H]1CC1c1ccc(Cn2ccnc2)n1C` (some centres not stated): the Relative potency in [1] worked out at 0.22.

With `Cn1c(/C=C/C(=O)O)ccc1Cn1ccnc1`, in experiment [1], the Relative potency was 0.75.

Take `CCOC(=O)/C(C)=C/c1cc(Cn2ccnc2)n(C)c1`: the IC50 in the experiment listed under Homo sapiens [2] was 1.8 µM. The molecule also had a Relative potency in the experiment filed under Homo sapiens [3] of 1.1.

For the molecule `CCOC(=O)/C(C)=C\c1ccc(Cn2ccnc2)[nH]1`, the IC50 in the experiment listed under Homo sapiens [2] stood at 8.1 µM. For the same molecule, in the experiment listed under Homo sapiens [3], the Relative potency came out at 0.31.

With `CCOC(=O)/C(C)=C\c1ccc(Cc2cccnc2)n1C`, the inhibition in the experiment listed under Homo sapiens [13] turned out to be 49%.

`C/C(=C/c1cc(Cc2cccnc2)n(C(C)(C)C)c1)C(=O)O` yielded a survival at 10 mg/kg with Mus musculus [10] of 30%. In [1], this molecule showed a Relative potency of 43.
